{"source": "ChEMBL document CHEMBL1649302", "about": "“New small-molecule inhibitor class targeting human immunodeficiency virus type 1 virion maturation” (Antimicrob Agents Chemother, 2009)", "key": {"[1]": {"assay": "Therapeutic index, ratio of CC50 for human PM1 cells to EC50 for HIV1 Ba-L infected in human PM1 cells", "format": "cell-based", "conditions": "read-out: TI", "method_in_brief": "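PM1 cells infected at MOI 0.16 for 2 h, washed, then seeded at 1 × 10⁴ cells/well on half-log compound dilutions. After 5 days, supernatant p24 antigen was quantified by ELISA kit. EC50 is the concentration halving p24 versus infected untreated cells. CC50 was measured in PM1 cells by XTT formazan at 450 nm. TI is CC50 divided by EC50.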"}, "[2]": {"test_system": "Human immunodeficiency virus 1", "assay": "Antiviral activity against HIV1 RF infected in human MT2 cells assessed as protection against virus-induced cytopathogenicity after 6 days by XTT assay", "format": "functional, organism-based", "conditions": "Human immunodeficiency virus 1, RF, MT2, 144 h", "method_in_brief": "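Host cells were infected with NL4-3 or IIIB (MOI 0.08) or RF (MOI 0.025–0.819) and seeded at 2 × 10⁴/well onto half-log compound dilutions. After 6 days, XTT/PMS was added for 4 h and formazan was read at 450 nm. EC50 was the concentration giving 50% of the formazan of uninfected, compound-free cells.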"}, "[3]": {"assay": "Therapeutic index, ratio of CC50 for human MT2 cells to EC50 for HIV1 92HT599 infected in human MT2 cells", "format": "cell-based", "conditions": "read-out: TI", "method_in_brief": "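TI was the mean CC50 (XTT, uninfected MT-2) divided by the mean EC50, determined for each cell line in each experiment.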"}, "[4]": {"test_system": "Human immunodeficiency virus 1", "assay": "Antiviral activity against HIV1 harboring capsid I201V mutant protein assessed as inhibition of virion maturation-associated CA/SP1 processing", "format": "functional, organism-based", "method_in_brief": "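HEK 293 cells were transfected with pNL4-3 CAI201V, pNL4-3 or mock, with or without compound at various concentrations, and supernatants collected 72 h later. Supernatants were clarified at 200 × g, and virions pelleted through a 20% sucrose–PBS cushion (20,000 × g, 3 h, 4°C) and lysed. Proteins were run on 4–12% Bis-Tris/MOPS gels and immunoblotted with anti-p24 (1:1,000) to detect CA/SP1 p25 versus p24.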"}, "[5]": {"test_system": "Human immunodeficiency virus 1", "assay": "Antiviral activity HIV1 91US056 infected in human PBMC after 7 days by scintillation counting", "format": "functional, organism-based", "conditions": "Human immunodeficiency virus 1, 91US056, 168 h", "method_in_brief": "(§1)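 Fresh PBMCs from HIV/HBV-seronegative donors were PHA-stimulated (4 μg/ml, 48–72 h) and kept with IL-2 (20 U/ml), with at least two donors pooled. Cells were seeded at 5 × 10⁴/well and infected (final MOI ≅0.1) with nine compound concentrations in triplicate wells. After 7 days, reverse transcriptase activity was measured in cell-free supernatant.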"}, "[6]": {"test_system": "Human immunodeficiency virus 1", "assay": "Antiviral activity HIV1 92US072 infected in human PBMC after 7 days by scintillation counting", "format": "functional, organism-based", "conditions": "Human immunodeficiency virus 1, 92US072, 168 h", "method_in_brief": "as §1"}, "[7]": {"test_system": "Human immunodeficiency virus 1", "assay": "Antiviral activity HIV1 93BR029 infected in human PBMC after 7 days by scintillation counting", "format": "functional, organism-based", "conditions": "Human immunodeficiency virus 1, 93BR029, 168 h", "method_in_brief": "(§2)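 PBMCs came from buffy coats pooled from 3–4 seronegative donors, were PHA-stimulated (1.5 μg/ml, 3 days) and frozen. Thawed cells were infected 1 h at 37°C with virus input set by TCID50, then pelleted and resuspended in IL-2 (10 ng/ml). They were plated at 4 × 10⁵ cells/ml onto compounds for 7 days at 37°C. Supernatant RT activity was measured by Quan-T-RT scintillation assay.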"}, "[8]": {"test_system": "Human immunodeficiency virus 1", "assay": "Antiviral activity HIV1 CMU06 infected in human PBMC after 7 days by scintillation counting", "format": "functional, organism-based", "conditions": "Human immunodeficiency virus 1, CMU06, 168 h", "method_in_brief": "as §2"}, "[9]": {"assay": "Therapeutic index, ratio of CC50 for human PBMC to EC50 for HIV1 92HT599 infected in human PBMC", "conditions": "read-out: TI", "method_in_brief": "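Frozen PHA-stimulated (1.5 μg/ml, 3 days) buffy-coat PBMCs pooled from three or four seronegative donors. Infected with a TCID50-based virus input per 10⁶ cells for 1 h at 37°C, then pelleted and resuspended in 10 ng/ml IL-2. Plated at 4 × 10⁵ cells/ml on compound dilutions for 7 days at 37°C. Supernatant RT measured by Quan-T-RT. TI is mean CC50 divided by mean EC50.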"}, "[10]": {"assay": "Therapeutic index, ratio of CC50 for human PBMC to EC50 for HIV1 92TH026 infected in human PBMC", "conditions": "read-out: TI", "method_in_brief": "(§3)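 PHA-stimulated (4 μg/ml, 48 to 72 h) PBMCs pooled from at least two seronegative donors, kept with 20 U/ml IL-2, plated at 5 × 10⁴ cells/well. Infected with clinical isolate (final MOI ≅0.1) alongside nine compound concentrations in triplicate wells, 7 days. Supernatant reverse transcriptase activity measured. TI is mean PBMC CC50 divided by mean EC50.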"}, "[11]": {"assay": "Therapeutic index, ratio of CC50 for human PBMC to EC50 for HIV1 93BR021 infected in human PBMC", "conditions": "read-out: TI", "method_in_brief": "as §3"}}, "note": "The source made the active and inactive calls. No cut-off for these calls is given here."}
{"smiles": "CC(C)(C)c1ccc(C(Cn2cccc(C(F)(F)F)c2=O)NC2Cc3ccccc3C2)cc1", "note": "(stereo unspecified)", "values": [{"measurement": "selectivity ratio", "setting": "[1]", "value": 4}, {"measurement": "EC50", "setting": "[2]", "value": "> 16000", "unit": "nM"}, {"measurement": "selectivity ratio", "setting": "[3]", "value": 90}, {"measurement": "inhibition", "setting": "[4]", "value": "inactive"}, {"measurement": "EC50", "setting": "[5]", "value": "> 17000", "unit": "nM"}, {"measurement": "EC50", "setting": "[6]", "value": 5, "unit": "nM"}, {"measurement": "EC50", "setting": "[7]", "value": 570, "unit": "nM"}, {"measurement": "EC50", "setting": "[8]", "value": 1200, "unit": "nM"}, {"measurement": "selectivity ratio", "setting": "[9]", "value": 12}, {"measurement": "selectivity ratio", "setting": "[10]", "value": "< 1"}, {"measurement": "selectivity ratio", "setting": "[11]", "value": 425}]}
